These results are taken from ChEMBL document CHEMBL1145326, “Antimycobacterial agents. Novel diarylpyrrole derivatives of BM212 endowed with high activity toward Mycobacterium tuberculosis and low cytotoxicity” (2006).

Assay [1] deals with Mycobacterium tuberculosis. The assay is described as follows: Antibacterial activity against Mycobacterium tuberculosis 103471. In kind it is functional. Summed up:
(§1)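 MIC by serial 2-fold tube dilution. Compound DMSO stocks were filter-sterilised (0.2 µm) and diluted in water. Tubes were inoculated with 10⁵–10⁶ CFU/mL of each mycobacterium and incubated at 37 °C for 3–21 days. Each run included a drug-free control tube. Values are in µg/mL.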

The test system of assay [2] is Vero. The assay is described as follows: Cytotoxicity against Vero cell line. The class given is functional, Chlorocebus sabaeus. An outline of the steps: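 Vero cells were cultured for 24 h, then the medium was replaced with medium holding decreasing compound concentrations. After 5 days the cells were trypsinised and counted in a Neubauer chamber, in triplicate. MNTD₅₀ (µg/mL) is the concentration that decreased cell multiplication by less than 50% of control.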

Assay [3] relates to Vero. Description: Protection index, cytotoxicity against Vero cell line/antibacterial activity against Mycobacterium tuberculosis 103471. The class given is functional. Summed up: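 Protection index is the ratio of Vero-cell MNTD₅₀ (cell counts after 5-day exposure) to the MIC against M. tuberculosis CIP 103471. The MIC came from 2-fold tube dilution, inoculum 10⁵–10⁶ CFU/mL, 37 °C.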

A further assay concerns Mycobacterium avium. Description: Antibacterial activity against Mycobacterium avium. The class given is functional. Summed up: as §1
The test system of another assay is Mycobacterium marinum. Description: Antibacterial activity against Mycobacterium marinum. In kind it is functional. Summed up: as §1
Assay [4] deals with Mycolicibacterium smegmatis. The assay is described as follows: Antibacterial activity against Mycobacterium smegmatis. The class given is functional. An outline of the steps: as §1
Assay [5] concerns Mycobacterium tuberculosis. The assay is described as follows: Antibacterial activity against intramacrophagic Mycobacterium tuberculosis. In kind it is functional.

As a reminder, the MIC is the lowest concentration that inhibits growth of the organism. Read a low MIC as a more susceptible organism.

Converted amounts (≈) assume the structure as drawn. Some results are limits rather than exact numbers.

As for `CO[C@H]1/C=C/O[C@@]2(C)Oc3c(C)c(O)c4c(O)c(c(/C=N/N5CCN(C)CC5)c(O)c4c3C2=O)NC(=O)/C(C)=C\C=C\[C@H](C)[C@H](O)[C@@H](C)[C@@H](O)[C@@H](C)[C@H](OC(C)=O)[C@@H]1C` [RIFAMPIN], the MIC amounted to 0.3 µg/mL (≈ 0.365 µM) in assay [1], 0.3 µg/mL (≈ 0.365 µM) with Mycobacterium avium, 0.6 µg/mL (≈ 0.729 µM) in the assay on Mycobacterium marinum and 32 µg/mL (≈ 38.9 µM) in assay [4]. The “Maximal non-toxic dose 50” value in the assay on Vero [2] was determined as 64 µg/mL. The molecule further gave a PI with Vero [3] of 213. Further, the MCC in assay [5] stood at 3 µg/mL.

Turning to `Cc1ccc(-c2cc(CN3CCSCC3)c(C)n2-c2ccc(F)cc2)cc1`, the MIC in assay [1] is 0.4 µg/mL (≈ 1.05 µM); in the assay on Mycobacterium avium it was 8 µg/mL (≈ 21 µM); against Mycobacterium marinum it was 8 µg/mL (≈ 21 µM); in assay [4], 16 µg/mL (≈ 42 µM). Besides, the “Maximal non-toxic dose 50” value in the assay with Vero [2] came out at 64 µg/mL. For the same molecule, the PI in the assay on Vero [3] was determined as 160. Also, in assay [5], the MCC is 3 µg/mL.

Take `Cc1c(CN2CCSCC2)cc(-c2ccc(F)cc2)n1-c1ccccc1F`: the MIC was 0.5 µg/mL (≈ 1.3 µM) in assay [1], 8 µg/mL (≈ 20.8 µM) in the assay with Mycobacterium avium, more than 16 µg/mL against Mycobacterium marinum and 8 µg/mL (≈ 20.8 µM) in assay [4]. The “Maximal non-toxic dose 50” value in the assay on Vero [2] was 8 µg/mL. Also, the PI in the assay with Vero [3] amounted to 16. For the same molecule, the MCC in assay [5] was 3 µg/mL.
